The nature of data set [1]: Binding affinity to human HRAS2 G-quadruplex FAM-CGGGGCGGGGCGGGGGCGGGGGCG-TAMRA DNA assessed as quenching of fluorescence emission by FRET titration assay. The gist of the method:
(§1)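 FRET titration of 200 nM oligonucleotide dual-labelled at its ends with carboxyfluorescein (donor) and tetramethylrhodamine (acceptor), in 50 mM Tris-HCl with KCl (100 mM for htelo and hras-1, 10 mM for KRAS and hras-2). Ligand binding quenches the emission, mainly the acceptor at 580 nm. The fraction of filled sites was fitted to the Hill equation to give apparent KD and the Hill coefficient.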

Data set [2] has as its system T-24. Description: Cellular uptake in human T24 cells assessed as accumulation in nucleoli at 2.5 uM after 2 hrs by propidium iodide staining-based confocal microscopic analysis. It is filed as ADME, cell-based. The settings on record: t-24, 2 h. Put shortly:
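T24 cells plated (3 × 10^5) on coverslips and treated after 24 h with 2.5 μM ligand for 2 h. Fixed in 3% paraformaldehyde and permeabilized with Triton X-100. Cytoplasm immunostained for DRP1 with FITC secondary; nuclei stained with propidium iodide plus RNase A. Ligand red fluorescence excited at 543 nm; confocal Z-sections at 2 μm intervals.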

The test system of a further data set is Salmonidae. In words: Thermal stabilization of salmon sperm duplex DNA assessed as melting temperature by FRET assay.
The species entered for data set [3] is Homo sapiens. In words: Thermal stabilization of human HRAS2 G-quadruplex FAM-CGGGGCGGGGCGGGGGCGGGGGCG-TAMRA DNA assessed as as change in melting temperature at 1:1 DNA:ligand ratio by FRET assay. Put shortly:
(§2)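 FRET melting in 50 mM Tris-HCl pH 7.4 with an equimolar ligand:quadruplex ratio (r = 1). Conditions: NRAS RNA and hras-2 in 10 mM KCl; hras-1 in 100 mM KCl, with ΔTM taken from its second transition. Ramp 1 °C/min from 20 to 95 °C after 5 min equilibration. TM and ΔTM (±0.5 K) versus ligand-free quadruplex.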

Another data set relates to HEK293. In words: Cytotoxicity against human HEK293 cells expressing wild type HRAS at 1 to 30 uM after 72 hrs by resazurin assay. It is filed as cell-based. The settings on record: HEK293, 72 h. The gist of the method: (§3)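 Cells seeded at 3000 per well the day before treatment, grown in DMEM with 10% FBS. Ligand added at 1, 2.5, 5, 10, 20, 30 μM for 72 h. Viability measured by resazurin and expressed as % of untreated cells; mean of three independent measurements. IC50 is the concentration reducing proliferation by 50%.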
On the technique in general: Resazurin is reduced to fluorescent resorufin, in cell work by metabolically active cells.

Data set [4] concerns T-24. In words: Binding affinity to wild type HRAS quadruplex DNA in human T24 cells assessed as reduction in gene expression compound treated for 24 hrs prior to transfection measured 72 hrs post transfection by dual-luciferase reporter gene assay relative to control. Type of data set: cell-based. For orientation: A reporter such as luciferase makes a cellular process visible.

For data set [5], the species on record is Homo sapiens. In words: Thermal stabilization of human HRAS1 G-quadruplex FAM-TCGGGTTGCGGGCGCAGGGCACGGGCG-TAMRA DNA assessed as change in melting temperature at 1:5 DNA:ligand ratio by FRET assay. Put shortly: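 FRET melting of 200 nM dual-labelled quadruplex in 50 mM Tris-HCl with KCl (100 mM for htelo and hras-1, 10 mM for KRAS and hras-2). Ligand at r = 5 ([ligand]/[quadruplex]; hras-2 tabulated at r = 4). Samples held 5 min at 20 °C, then heated 1 °C/min to 95 °C. ΔTM is the TM with ligand minus TM without ligand (±0.5 K). For hras-1 both biphasic transitions are given.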

The next data set concerns T-24 (human). In words: Cell cycle arrest in human T24 cells expressing mutant HRAS assessed as accumulation at G2/M phase at 10 uM after 24 hrs by FACS analysis. On the technique in general: A flow cytometer gives signals particle by particle.
A short description of data set [6]: Binding affinity to human HRAS1 G-quadruplex FAM-TCGGGTTGCGGGCGCAGGGCACGGGCG-TAMRA DNA assessed as quenching of fluorescence emission by FRET titration assay. The gist of the method:
as §1

Data set [7] has as its system T-24. Description: Cell cycle arrest in human T24 cells assessed as accumulation at G0/G1 phase at 10 uM after 48 to 72 hrs by FACS analysis relative to control. Type of data set: functional. The gist of the method: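 T24 cells treated with 10 μM ligand for 48 or 72 h. Fixed 1 h at 4 °C in 70% ethanol, then stained with propidium iodide 0.05 mg/mL plus RNase A 0.1 mg/mL for 30 min at room temperature. Analysed by FACS (FL2). Phase percentages compared with control by t-test (p < 0.05).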

Data set [8] relates to T-24. Description: Cytotoxicity against human T24 cells expressing mutant HRAS at 1 to 30 uM after 72 hrs by resazurin assay. Type of data set: functional, cell-based. As to conditions: T-24, 72 h. The gist of the method: as §3
The species named for data set [9] is Homo sapiens. In words: Thermal stabilization of human HRAS1 G-quadruplex FAM-TCGGGTTGCGGGCGCAGGGCACGGGCG-TAMRA DNA assessed as change in melting temperature at 1:1 DNA:ligand ratio by FRET assay. Put shortly: as §2
The species named for data set [10] is Homo sapiens. Description: Thermal stabilization of human NRAS G-quadruplex FAM-GGGAGGGGCGGGUCUGGG-TAMRA RNA assessed as change in melting temperature at 1:1 DNA:ligand ratio by FRET assay. The gist of the method:
as §2

Data set [11] in a line: Binding affinity to mouse KRAS G-quadruplex FAM-GCGGGAGGGAGGGAAGGAGGGAGGGAGGGAG-TAMRA DNA assessed as quenching of fluorescence emission by FRET titration assay. The gist of the method: as §1
The subject of data set [12] is NIH3T3. In words: Cellular uptake in mouse NIH/3T3 cells at 0.5 to 10 uM after 8 hrs by flow cytometric analysis. The settings on record: nih3t3, 8 h. Type of data set: ADME, cell-based. The gist of the method: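 Cells plated at 5 × 10^4 per well and treated next day with ligand at […] for 8 h. Then trypsinized, resuspended in PBS and analysed by flow cytometry (488 nm excitation, FL3 680 nm, log scale), at least 10,000 cells per sample. Uptake read from intrinsic ligand red fluorescence.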

For data set [13], the system named is T-24. In words: Binding affinity to HRAS G-quadruplex DNA in human T24 cells assessed as reduction in p21HRAS level at 5 uM after 72 hrs by immunoblotting analysis relative to control. It is filed as cell-based. Further details: scale not given: the % may be the effect or the level left. Put shortly:
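T24 cells treated with 5 μM ligand for 48 or 72 h. Lysates (30 μg) run on 12% SDS-PAGE and immunoblotted with monoclonal anti-HRAS and β-actin antibodies, with HRP detection. HRAS level = (p21HRAS/β-actin treated)/(p21HRAS/β-actin untreated) × 100.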

The test system of data set [14] is NIH3T3. Description: Cellular uptake in mouse NIH/3T3 cells at 0.5 to 10 uM after 10 mins to 8 hrs by flow cytometric analysis. As to conditions: nih3t3, 10 µM. Type of data set: ADME, cell-based. The gist of the method: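 Flow cytometric uptake of 10 μM ligand over time (15 min, 1, 2, 6, 8 h; T24, and up to 8 h in NIH 3T3 and 293). Cells plated at 5 × 10^4 per well the day before. Ligand fluorescence detected in FL3 (680 nm), at least 10,000 cells acquired.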

Data set [15] has as its system NIH3T3. In words: Cellular uptake in mouse NIH/3T3 cells after 4 hrs by FACS flow cytometric analysis in presence of cytochalasin D. It is filed as ADME, cell-based. The settings on record: nih3t3, 4 h.
Data set [16] deals with NIH3T3. Description: Cytotoxicity against mouse NIH/3T3 cells at 1 to 30 uM after 72 hrs by resazurin assay. Type of data set: cell-based. As to conditions: NIH3T3, 72 h. The gist of the method: as §3

Active and inactive are the calls of the source. No cut-off for these calls is given here.

The values that follow come from ChEMBL document CHEMBL2346582, “Guanidino anthrathiophenediones as G-quadruplex binders: uptake, intracellular localization, and anti-Harvey-Ras gene activity in bladder cancer cells” (J Med Chem, 2013).

One may read the Kd as the free concentration of one partner at which half of the binding sites on the other are occupied at equilibrium, for simple one-to-one binding. As a reminder, the IC50 is the concentration needed to halve the response being measured. Turning to `N=C(N)NCCCNc1c2c(c(NCCNC(=N)N)c3sccc13)C(=O)c1ccccc1C2=O`, the Kd in data set [1] came to 280 nM; in [6], 280 nM; in data set [11] it was 230 nM. Also, the Drug uptake result in the data set with T-24 [2], with NIH3T3 [12], in the data set on NIH3T3 [14] and in the data set with NIH3T3 [15] was “Active” throughout. For the same compound, the result in the data set on Salmonidae and with T-24 (human) was Active. The deltaTm in the data set listed under Homo sapiens [3] came to 3 K; in the data set filed under Homo sapiens [5], 16 K; in the data set filed under Homo sapiens [9] it was 8 K; in the data set listed under Homo sapiens [10], 11 K. The half-inhibitory concentration (IC50) was > 30000 nM with HEK293, 6500 nM in the data set with T-24 [8] and 20000 nM in the data set on NIH3T3 [16]. The Activity result is “Dose-dependent effect” with T-24 [4], 63% in the data set with T-24 [7] and 20% in the data set on T-24 [13].

In the case of `N=C(N)NCCCNc1c2c(c(NCCNC(=N)N)c3ccsc13)C(=O)c1ccccc1C2=O`, the Kd was 370 nM in [1], 360 nM in data set [6] and 210 nM in data set [11]. For the same compound, the Drug uptake entry in the data set on T-24 [2], in the data set with NIH3T3 [12], in the data set on NIH3T3 [14] and in the data set on NIH3T3 [15] was “Active” throughout. Further, the outcome in the data set on Salmonidae and with T-24 (human) was Active. In addition, the deltaTm in the data set filed under Homo sapiens [3] is 4 K; in the data set filed under Homo sapiens [5] it was 13 K; in the data set listed under Homo sapiens [9], 5 K; in the data set filed under Homo sapiens [10], 9 K. Moreover, the IC50 is 20000 nM in the data set on HEK293, 7900 nM with T-24 [8] and > 30000 nM in the data set with NIH3T3 [16]. In addition, the Activity result in the data set with T-24 [4] was “Dose-dependent effect”; with T-24 [7], 63%; with T-24 [13], 20%.

Regarding `N=C(N)NCCCCNc1c2c(c(NCCCCNC(=N)N)c3sccc13)C(=O)c1ccccc1C2=O`, the figures for the Kd in [1], in data set [6] and in data set [11] were 280 nM, 210 nM and 270 nM, respectively. Moreover, the outcome in the data set with Salmonidae and in the data set with T-24 (human) was Active. The deltaTm is 7 K in the data set filed under Homo sapiens [3], 20 K in the data set filed under Homo sapiens [5], 7 K in the data set filed under Homo sapiens [9] and > 13 K in the data set listed under Homo sapiens [10]. The concentration for half-maximal inhibition (IC50) was > 30000 nM in the data set with HEK293, 19100 nM in the data set on T-24 [8] and > 30000 nM with NIH3T3 [16]. Also, the Activity entry in the data set with T-24 [4] is “Dose-dependent effect”; in the data set on T-24 [7], 63%; in the data set on T-24 [13], 20%. Besides, the Drug uptake result with NIH3T3 [12], in the data set on NIH3T3 [14] and with NIH3T3 [15] was “Active” each time.

For the compound `N=C(N)NCCNc1c2c(c(NCCNC(=N)N)c3sccc13)C(=O)c1ccccc1C2=O`, the Kd stood at 270 nM in [1], 340 nM in [6] and 250 nM in [11]. For the same compound, the Drug uptake result in the data set with T-24 [2], with NIH3T3 [12], in the data set on NIH3T3 [14] and in the data set with NIH3T3 [15] was “Active” throughout. Moreover, the outcome in the data set with Salmonidae and with T-24 (human) was Active. The deltaTm amounted to 3 K in the data set listed under Homo sapiens [3], 12 K in the data set listed under Homo sapiens [5], 5 K in the data set filed under Homo sapiens [9] and 5 K in the data set filed under Homo sapiens [10]. Besides, the IC50 in the data set with HEK293 is > 30000 nM; in the data set on T-24 [8], 4400 nM; in the data set on NIH3T3 [16], 20000 nM. For the same compound, the Activity result is “Dose-dependent effect” with T-24 [4], 63% with T-24 [7] and 20% with T-24 [13].

As to `N=C(N)NCCCNc1c2c(c(NCCCNC(=N)N)c3sccc13)C(=O)c1ccccc1C2=O`, the figures for the dissociation constant (Kd) in data set [1], in [6] and in [11] were 230 nM, 300 nM and 180 nM, respectively. In addition, the Drug uptake entry in the data set on T-24 [2], in the data set with NIH3T3 [12], in the data set on NIH3T3 [14] and in the data set with NIH3T3 [15] was “Active” in each case. The outcome with Salmonidae and with T-24 (human) was Active. Moreover, the deltaTm in the data set filed under Homo sapiens [3] came to 3 K; in the data set listed under Homo sapiens [5], 19 K; in the data set filed under Homo sapiens [9] it was 5 K; in the data set listed under Homo sapiens [10], 11 K. The figures for the IC50 with HEK293, in the data set on T-24 [8] and in the data set with NIH3T3 [16] were > 30000 nM, 19500 nM and > 30000 nM, respectively. In addition, the Activity entry in the data set on T-24 [4] is “Dose-dependent effect”; in the data set on T-24 [7], 63%; with T-24 [13], 20%.
